Measured values pooled from the literature.
Protocols differ between the studies behind these lines.
Target: Rho-associated protein kinase 1 (ROCK1, Homo sapiens, UniProt Q13464)

assay | setting | measurement | value | SMILES
cell-free assay | 1 µM | remaining signal | 100% | C[C@H]1CC[C@H](n2c3cnccc3c3cnc(Nc4ccc5c(n4)CCN(C(=O)CO)C5)nc32)CC1
enzyme activity, inhibitor | 15 nM | remaining activity | 48.7% | Cc1cc(-c2ccnc3[nH]cc(F)c23)cc(F)c1[C@@]1(O)[C@H](C)CN(C(=O)CN)C[C@@H]1C
enzyme activity, inhibitor | 1 µM | inhibition | 26% | C=CC(=O)N1CCC[C@@H](n2nc(-c3ccc(Oc4ccccc4)cc3)c3c(N)ncnc32)C1
enzyme activity, inhibitor | 0.1 µM | remaining activity | 7.04% | Cc1cc(-c2ccnc3[nH]cc(F)c23)cc(F)c1[C@@]1(O)[C@H](C)CN(C2CCS(=O)(=O)CC2)C[C@@H]1C
enzyme activity, inhibitor | 0.1 µM | inhibition | -3.74% | Cc1cc(O)c(-c2ccc([C@@H](C)CN(C)C)cc2)c2c1[nH]c(=O)c1sccc12
enzyme activity, inhibitor | 1 µM | inhibition | 43% | CO[C@@H]1[C@H](N(C)C(=O)c2ccccc2)C[C@H]2O[C@]1(C)n1c3ccccc3c3c4c(c5c6ccccc6n2c5c31)C(=O)NC4
binding | 1 µM | remaining binding | 106% | COc1ccc2oc(-c3ccc4nc(N)oc4c3)c/c(=N\c3ccccc3NC(=O)CCN)c2c1
binding | 1 µM | remaining binding | 17% | CN1CCN(C(=O)c2ccc(NC(=O)Nc3ccc(N(C)c4ccnc(Nc5ccc(CS(C)(=O)=O)cc5)n4)cc3)cc2)CC1
binding, competition with immobilised ligand | 0.5 µM | remaining binding | 100% | CCCCC(=O)Nc1ccc(-c2ccc3ncn(CCC)c(=O)c3c2)cn1
